Source: PubChem (several laboratories)
UPR CHOP act – apoptotic UPR (CHOP) activation; CHO-CHOP luciferase reporter, luminescence; percent of tunicamycin response over DMSO baseline; activation, % at 10 µM; 330,000 compounds, 0.34% hits;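 active = at 10 µM dose, activation of 40% or more, normalized to positive control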;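 note: 100% = tunicamycin at 10 µg/mL and 0% = DMSO alone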
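measured by = luciferase luminescence | assay system = CHO-CHOP cells, stable luciferase reporter of PERK-eIF2a-CHOP signalling | amount = 500 reporter cells seeded per well | timing = 6 h compound exposure at 37 °C after overnight seeding | controls = positive tunicamycin 10 µg/mL, negative DMSO alone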
TLR9-MyD88 inh – blocks human TLR9 binding to MyD88 | CHO BLA complementation TLR9-MyD88, CCF4 FRET ratio | inhibition, % at 4.98 µM | 340,000 compounds, 0.21% hits | AID 504734;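 active = inhibition above the mean over all tested compounds plus 3 SD, cut at about 21% in these data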;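 note: 0% = DMSO only wells and 100% = clavulanate BLA inhibitor control wells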
CHOP inh – CHOP inhibition in unfolded protein response | CHO-K1 CHOP-promoter luciferase, tunicamycin-induced, 15-18 h | inhibition, % at 10 µM | 220,000 compounds, 3.8% hits;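 active = compounds that reduced the stress-induced luciferase reporter signal by more than about 70% of percent inhibition, limit read from the data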;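 note: 0% = tunicamycin plus vehicle and 100% = wells without tunicamycin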
TLR4 MyD88 comp – inhibitors of human TLR4-MyD88 binding; inhibition, % at 8.4 µM; HeLa CL3-4 TLR4/MyD88 BLA complementation, FRET ratio; O00206+Q99836; 200,000 compounds, 0.18% hits; AID 861; in the data active = inhibition above about 25%;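 note: 0% = vehicle and 100% = reference inhibitor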
Target sequence (O00206 whole entry, looked up): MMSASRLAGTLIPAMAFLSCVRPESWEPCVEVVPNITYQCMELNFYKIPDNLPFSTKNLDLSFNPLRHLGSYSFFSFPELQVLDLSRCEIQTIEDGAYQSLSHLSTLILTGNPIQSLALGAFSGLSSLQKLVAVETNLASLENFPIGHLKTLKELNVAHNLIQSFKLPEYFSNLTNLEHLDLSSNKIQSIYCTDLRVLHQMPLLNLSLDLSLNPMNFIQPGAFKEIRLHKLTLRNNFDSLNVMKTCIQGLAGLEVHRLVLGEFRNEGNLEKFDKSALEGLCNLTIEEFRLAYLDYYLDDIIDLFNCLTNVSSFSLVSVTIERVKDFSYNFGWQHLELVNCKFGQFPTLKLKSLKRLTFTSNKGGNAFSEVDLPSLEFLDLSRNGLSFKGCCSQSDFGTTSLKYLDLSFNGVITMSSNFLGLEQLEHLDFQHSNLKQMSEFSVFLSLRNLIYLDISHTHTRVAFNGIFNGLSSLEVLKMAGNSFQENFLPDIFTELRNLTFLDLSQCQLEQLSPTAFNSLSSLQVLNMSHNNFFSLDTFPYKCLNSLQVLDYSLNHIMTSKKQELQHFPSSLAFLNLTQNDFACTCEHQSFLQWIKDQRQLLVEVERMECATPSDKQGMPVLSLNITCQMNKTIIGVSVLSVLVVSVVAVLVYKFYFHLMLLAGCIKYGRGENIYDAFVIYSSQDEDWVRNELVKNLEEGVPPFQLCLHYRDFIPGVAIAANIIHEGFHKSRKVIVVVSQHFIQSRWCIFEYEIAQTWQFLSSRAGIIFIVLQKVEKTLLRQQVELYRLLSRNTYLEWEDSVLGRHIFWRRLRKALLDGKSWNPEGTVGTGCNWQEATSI
Target sequence (Q99836 whole entry, looked up): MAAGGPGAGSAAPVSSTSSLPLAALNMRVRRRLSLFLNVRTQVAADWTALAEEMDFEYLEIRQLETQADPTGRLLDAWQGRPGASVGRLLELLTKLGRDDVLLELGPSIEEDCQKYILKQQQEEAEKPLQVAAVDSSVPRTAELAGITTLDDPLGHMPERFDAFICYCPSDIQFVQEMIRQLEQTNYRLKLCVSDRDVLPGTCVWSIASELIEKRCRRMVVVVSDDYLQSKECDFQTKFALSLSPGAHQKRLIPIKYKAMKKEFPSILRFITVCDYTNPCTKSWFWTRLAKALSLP
NOD2 RIPK2 PPI – NOD2-RIPK2 protein interaction inhibition. CHO BLA complementation NOD2-RIPK2, CCF4 ratio. O43353. inhibition, % at 4.98 µM. AID 624267. 360,000 compounds, 0.38% hits; in the data active = inhibition above about 21%;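 note: 0% = vehicle only and 100% = reference blocker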
XBP1 UPR activ – activators of adaptive arm of unfolded protein response (XBP1). activation, % at 20 µM. AID 463104. 330,000 compounds, 0.33% hits. CHO-XBP1 luciferase reporter, IRE1-XBP1 UPR activation, luminescence; percent of tunicamycin response, DMSO as zero;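 active = versus positive control, 20 µM dose yields 30% or more activation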;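 note: 100% = tunicamycin at 10 µg/mL and 0% = DMSO only wells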
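Signal: luciferase luminescence; Assay system: CHO-XBP1 luciferase reporter cells; Amount: one thousand reporter cells per well; Dosing: 20 µM single concentration, DMSO 1%; Benchmarks: high control tunicamycin 10 µg/mL final, low control DMSO vehicle only; Schedule: 6 h compound exposure at 37 °C, 5% CO2; Evaluation: percent activation relative to tunicamycin reference.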
UPR CHOP confirm – apoptotic UPR (CHOP) activation, confirmed. shares compounds with UPR CHOP act. CHO-CHOP cells, CHOP-luciferase reporter luminescence; percent of tunicamycin response, DMSO as zero. activation, % at 10 µM. 1,000 compounds, 64% hits; in the data active = activation above about 33%;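 note: 0% = DMSO wells and 100% = tunicamycin 10 µg/mL wells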
UPR XBP1 confirm – adaptive UPR (XBP1) activation, confirmed | shares compounds with XBP1 UPR activ | activation, % at 20 µM | 1,000 compounds, 63% hits | CHO-XBP1 IRE1-XBP1 luciferase reporter, luminescence | AID 485299;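 active = reporter signal at least 30% of the positive control's activation in two or more of four replicate wells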;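 note: plate controls were DMSO negative control for no effect and tunicamycin 10 µg/mL positive control for full effect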
TLR9-MyD88 cf – confirmation of human TLR9-MyD88 binding inhibitors; inhibition, % at 4.98 µM; 680 compounds, 51% hits; CHO TLR9/MyD88 BLA complementation, CCF4 FRET ratio; shares compounds with TLR9-MyD88 inh;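 active = mean inhibition across three repeats above about 21% taken from the earlier screen, limit read from the data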;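 note: blue over green emission ratio reports constitutive TLR9 MyD88 association via BLA complementation; 0% = DMSO vehicle wells and 100% = clavulanate BLA inhibitor wells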
BLA counter-1 – non-selective beta-lactamase inhibitors in TLR9-MyD88 counter-screen. shares compounds with TLR9-MyD88 inh. CHO-BLA cells, CCF4 FRET ratio, BLA reporter. AID 540251. inhibition, % at 4.98 µM. 680 compounds, 7% hits;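 active = mean inhibition above a 50% cutoff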;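 note: counterscreen of TLR9-MyD88 hits on CMV-driven BLA in CHO-K1 cells; 0% = DMSO alone and 100% = clavulanate blocking BLA; higher means less blue over green ratio so more BLA blockade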
TLR9 CHO tox – counter-screen for TLR9-MyD88 inhibitors: cytotoxicity in CHO cells; AID 588336; 680 compounds, 39% hits; luminescence; shares compounds with TLR9-MyD88 inh; inhibition, % at 4.98 µM; in the data active = inhibition above about 11%
NOD2 RIPK2 conf – confirmation of human NOD2-RIPK2 interaction inhibitors. shares compounds with NOD2 RIPK2 PPI. CHO cells, NOD2-RIPK2 BLA complementation, CCF4 FRET. inhibition, % at 4.98 µM. 1,200 compounds, 70% hits. AID 624370;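 active = mean inhibition across replicates above a set limit taken from the earlier primary screen, cut at about 21% in these data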;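 note: 0% = DMSO-only wells and the high end = clavulanate BLA-blocked wells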
BLA counter-2 – hits BLA reporter in NOD2-RIPK2 inhibitor counterscreen | inhibition, % at 4.98 µM | 1,200 compounds, 57% hits | CHO BLA reporter, CCF4 FRET ratio | shares compounds with NOD2 RIPK2 PPI;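 active = mean inhibition above the low-control mean inhibition plus three low-control SD, cut at about 11% in these data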;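 note: 0% = DMSO only wells and 100% = clavulanate high control wells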
An asterisk follows results filed as active; . = no result shown. Shown is part of a subset that was picked to be rich in hits.

SMILES | UPR CHOP act | TLR9-MyD88 inh | CHOP inh | TLR4 MyD88 comp | NOD2 RIPK2 PPI | XBP1 UPR activ | UPR CHOP confirm | NOD2 RIPK2 conf | BLA counter-2 | others
Oc1c(N=Nc2ccccn2)ccc2ccccc12 | 276* | 24* | 80* | 13 | 15 | -2 | 211* | . | . | TLR9-MyD88 cf=15;BLA counter-1=2;TLR9 CHO tox=99*
COC(=O)C1=C(C)N(Cc2ccccc2)C(=NCc2ccccc2)N[C@H]1c1cccc(C(F)(F)F)c1 | 8 | -1 | . | . | 14 | 30* | . | . | . | UPR XBP1 confirm=18
O=C(Nc1ccc(S(=O)(=O)N2CCCC2)cc1)c1ccc([N+](=O)[O-])o1 | 47* | 2 | . | . | 23* | -3 | 91* | 27* | 21*
O=C(Nc1cccnc1)/C(N=Nc1c(Cl)cccc1Cl)=C(\O)c1ccccc1 | 0 | -4 | 12 | -12 | 5 | 3 | . | . | .
Cc1ccc(S(=O)(=O)N2[C@H](CC(=O)OCc3ccccc3)OC[C@@H]2C(C)C)cc1 | . | . | . | . | -4 | . | . | . | .
COc1ccc(C(O)c2ncc(-c3ccccc3Cl)[nH]2)cc1F (centres undefined) | . | . | . | . | -5 | . | . | . | .
COc1cccc(-c2c(-c3cc(OC)cc(OC)c3)n(C)c3ccc(-c4cnc(N5CCOCC5)nc4)cc23)c1 | 104* | -5 | . | . | 3 | 124* | 28 | . | . | UPR XBP1 confirm=93*
O=C(CSc1nnc2ccccn12)Nc1ccc2c(c1)OCO2 | 1 | -2 | -9 | -3 | 9 | -2 | . | . | .
COc1ccc(C(=O)O/N=C/c2c(C(F)(F)F)nn(C)c2SCc2ccccc2Cl)cc1 | 15 | 2 | 8 | -3 | -6 | 62* | . | . | . | UPR XBP1 confirm=83*
O=C(/C=C1\NC2(CCCC2)Cc2ccccc21)C(=O)N/N=C/c1ccc(O)c(O)c1 | 124* | 12 | 54 | -2 | 12 | 92* | 68* | . | . | UPR XBP1 confirm=80*
CCCn1c2c(c(O)c(C(=O)Nc3nc4ccccc4s3)c1=O)CCCC2 | 2 | 3 | -17 | 7 | 2 | 0 | . | . | .
CC(C)N(C(=O)CSc1ccc(S(=O)(=O)N2CCCCC2)cn1)C(C)C | 1 | 0 | . | . | -4 | -4 | . | . | .
O=C(O)COc1cccc(NC(=O)c2ccccc2)c1 | 1 | 8 | -9 | -8 | -5 | 0 | . | . | .
CC(C)c1nnc(NC(=O)c2nc(S(=O)(=O)Cc3ccc(F)cc3)ncc2Cl)s1 | 80* | 2 | . | . | 25* | -10 | 7 | 25* | 18*
O=C1C(Cl)=C(NC(=O)c2ccccc2)C(=O)C(Cl)=C1NC(=O)c1ccccc1 | 86* | 7 | . | . | 54* | -11 | 50* | 68* | 37*
Cc1ccc(-c2cc(C(=O)N3CCN(c4ccccc4O)CC3)c3ccccc3n2)o1 | 4 | -5 | . | . | 3 | 38* | . | . | . | UPR XBP1 confirm=1
COc1cc(-c2nc3cc(C)ccn3c2NC2CCCCC2)ccc1-c1ccc(C(C)=O)cc1 | 4 | 2 | . | . | 11 | 4 | . | . | .
O=C(Nc1ccc(OCC(F)(F)C(F)F)c(C(F)(F)F)c1)c1ccccc1 | 2 | -8 | . | -2 | 2 | 3 | . | . | .
COC1CC(C)C(OC)c2cc(O)cc(c2O)NC(=O)C(C)=CC=CC(C)C(OC(N)=O)C(C)=CC(C)C1OC (centres undefined) | . | 8 | . | . | -4 | . | . | . | .
CCc1nnc(NC(=O)c2nc(S(=O)(=O)Cc3cccc(C)c3)ncc2Cl)s1 | 72* | 7 | . | . | 34* | -11 | 30 | 28* | 19*
O=C(Nc1ccc(Cc2ccncc2)cc1)c1ccc([N+](=O)[O-])o1 | 63* | 7 | . | . | 21* | -5 | 78* | 32* | 16*
O=C(NCc1ccc2c(c1)OCO2)c1nc(S(=O)(=O)Cc2ccccc2F)ncc1Cl | 43* | 14 | . | . | 79* | -9 | 18 | 55* | 14*
O=C(CS(=O)(=O)c1ccccc1)Nc1nc(-c2ccccc2)cs1 | 1 | -2 | 40 | 6 | -1 | 3 | . | . | .
Cc1ccc(CS(=O)(=O)c2ncc(Cl)c(C(=O)Nc3ccc(OC(F)F)cc3)n2)cc1 | 166* | 36* | . | . | 94* | -9 | 34* | 80* | 21* | TLR9-MyD88 cf=24*;BLA counter-1=15;TLR9 CHO tox=95*
Cc1nnc(SCC(=O)Nc2cccc(S(=O)(=O)N3CCCC3)c2)n1C1CC1 | . | 0 | . | . | -7 | . | . | . | .
SMILES | UPR CHOP act | TLR9-MyD88 inh | CHOP inh | TLR4 MyD88 comp | NOD2 RIPK2 PPI | XBP1 UPR activ | UPR CHOP confirm | NOD2 RIPK2 conf | BLA counter-2 | others
Cc1ccc(S(=O)(=O)Nc2cccc3cccnc23)cc1 | 621* | 36* | -167 | 17 | 38* | -5 | 326* | 59* | 25*
CC(C)Cc1nnc(NC(=O)CCC(=O)N2CCN(c3ccc(F)cc3)CC2)s1 | 1 | -8 | . | . | -6 | -2 | . | . | .
Nc1nc(SCC(=O)Nc2ccc3c(c2)OCO3)n[nH]1 | -1 | -11 | -2 | -2 | 0 | -2 | . | . | .
CS(=O)CC(O)(c1ccc(F)cc1)C1CC1 (centres undefined) | . | -9 | . | . | 2 | . | . | . | .
O=C(Nc1cccc(N2C(=O)C=CC2=O)c1)c1cccs1 | 124* | 30* | . | . | 22* | -6 | 12 | 74* | 12*
C/C(=N\Nc1ncnc2sc(C)c(C)c12)c1ccccn1 | 97* | -10 | . | . | -7 | 97* | 88* | . | . | UPR XBP1 confirm=122*
O=C1C=CC(=O)N1c1cccc(-c2ccccc2)c1 | 82* | 13 | 20 | . | 36* | -7 | 10 | 90* | 29*
O=c1cc2oc3cc(O)c(O)cc3c(-c3ccccc3[N+](=O)[O-])c-2cc1O | -2 | -8 | . | . | 1 | 34* | . | . | . | UPR XBP1 confirm=35*
COc1ccc(/C=C/C(=O)OCC(=O)NCc2ccccc2Cl)cc1OC | -1 | -8 | . | . | 3 | -1 | . | . | .
